Each structure is given as a SMILES string.

Usually Inhibition stands for the relative decrease from the control value, in per cent.

For assay [1], the species on record is Cavia porcellus. In words: Maximum inhibition of KCl-stimulated contraction of aortic strips of guinea pig. It is filed as functional, Aorta. In outline:
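Aortic strips were held in carbogen-perfused Tyrode solution at 37 °C under 2 g preload, and isometric contractions were recorded after amplification. Contractions were induced with KCl at 67 mmol/L bath concentration to test for antagonism. Between substances the preparation was washed back to its initial state before KCl was given again.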

The species entered for assay [2] is Cavia porcellus. In words: Intrinsic activity is the inhibition of contraction of guinea pig aorta strips value in comparison with nifedipine. It is filed as functional. In outline: (§1)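 Tissue sat in carbogen-perfused Tyrode solution at 37 °C under a 2 g preload, with isometric recording. KCl (67 mmol/L bath concentration) was added after each substance to test for antagonism, with washing back to the initial state between substances. EC50 and intrinsic activity were derived as in the paper's earlier section 1c.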

Assay [3] is filed under the species Cavia porcellus. In words: Effect on KCl-stimulated contraction of aortic strips of guinea pig. It is filed as functional, Aorta. In outline: as §1
The species entered for assay [4] is Cavia porcellus. In words: (§2) Maximum inhibition of BaCl2-stimulated contraction of ileum of guinea pig. It is filed as functional. In outline:
(§3)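 Each test substance was given as a single dose to the ileum preparation. BaCl2 contraction was elicited after a 10-min exposure. Between substances the tissue was washed until the initial state returned, then BaCl2 contraction was induced again.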

The species named for assay [5] is Cavia porcellus. In words: Intrinsic activity is the inhibition of contraction of guinea pig ileum value in comparison with nifedipine. Format: functional. In short, it runs like this: as §3
The species entered for assay [6] is Cavia porcellus. In words: Effect on BaCl2-stimulated contraction of ileum of guinea pig. Format: functional. In short, it runs like this: as §3
The species entered for assay [7] is Cavia porcellus. In words: Intrinsic activity value in comparison with nifedipine. It is filed as functional.
For assay [8], the species on record is Cavia porcellus. Described as §2. It is filed as functional. In outline: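 Guinea-pig ileum, single-dose technique: each test substance was added and left for 10 min before BaCl2 contractions were induced. Between substances the preparation was washed until the initial state returned, then BaCl2 contraction was induced again.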
The source holds these as a separate data set.

On to `CO[C@H](COC(=O)C1=C(C)NC2=C(C(=O)CCC2)[C@@H]1c1ccc2c(c1)OCO2)c1ccccc1`, for which the Max effect in the assay listed under Cavia porcellus [1] is given as 70%. In the assay filed under Cavia porcellus [2], this compound registered an IA of 1. Further, in the assay filed under Cavia porcellus [3], the EC50 amounted to 7.1e-06 M l-1.

`CO[C@@H](COC(=O)C1=C(C)NC2=C(C(=O)CCC2)[C@H]1c1ccc2c(c1)OCO2)c1ccccc1`: in the assay filed under Cavia porcellus [1], the Max effect stood at 42%. Also, the IA in the assay listed under Cavia porcellus [2] was determined as 0.6. The compound further had an EC50 in the assay filed under Cavia porcellus [3] of 4e-05 M l-1.

Regarding `CO/C(O)=C1\C(C)=NC2=C(C(=O)CCC2)C1c1ccc2c(c1)OCO2` (racemic), the Max effect is 76% in the assay listed under Cavia porcellus [4] and 73% in the assay filed under Cavia porcellus [1]. In addition, the IA came out at 1 in the assay filed under Cavia porcellus [2] and 0.8 in the assay listed under Cavia porcellus [5]. Further, the EC50 stood at 5e-05 M l-1 in the assay listed under Cavia porcellus [6] and 2e-06 M l-1 in the assay listed under Cavia porcellus [3].

Turning to `COC(=O)C1=C(C)NC2=C(C(=O)CCC2)[C@@H]1c1ccc2c(c1)OCO2` (stereo in doubt; 9a), the values for the Max effect in the assay filed under Cavia porcellus [4] and in the assay filed under Cavia porcellus [1] were 42% and 38%, respectively. The values for the IA in the assay listed under Cavia porcellus [2] and in the assay filed under Cavia porcellus [5] were 0.54 and 0.44, respectively. The same compound showed an EC50 in the assay listed under Cavia porcellus [6] of 25 µM.

For `COC(=O)C1=C(C)NC2=C(C(=O)CCC2)[C@@H]1c1ccc2c(c1)OCO2` (stereo in doubt; 9b), the Max effect in the assay filed under Cavia porcellus [4] is recorded as 89%; in the assay filed under Cavia porcellus [1], 84%. Besides, the results for the IA in the assay filed under Cavia porcellus [2] and in the assay filed under Cavia porcellus [5] were 1.2 and 0.94, respectively. In addition, the EC50 in the assay listed under Cavia porcellus [6] is 22 µM.

Consider `COC(=O)C1=C(C)NC(C)=C(C(=O)OC)C1c1ccccc1[N+](=O)[O-]` [NIFEDIPINE], for which the Inhibition worked out at 70% in the assay listed under Cavia porcellus [1] and 95% in the assay filed under Cavia porcellus [8]. The compound also had an IA in the assay filed under Cavia porcellus [7] of 1. Further, the EC50 worked out at 2e-08 M l-1 in the assay listed under Cavia porcellus [6] and 8.9e-09 M l-1 in the assay filed under Cavia porcellus [3].

The record behind these values is ChEMBL document CHEMBL1126079, “Synthesis, configuration, and calcium modulatory properties of enantiomerically pure 5-oxo-1,4,5,6,7,8-hexahydroquinoline-3-carboxylates” (J Med Chem, 1992).
